Results gathered from unrelated publications.
Each line is one published result; the experiments were not run side by side.
Target: Dual specificity mitogen-activated protein kinase kinase 6 (MAP2K6, Homo sapiens, UniProt P52564)
Sequence (P52564 1-334, as in one of the studies): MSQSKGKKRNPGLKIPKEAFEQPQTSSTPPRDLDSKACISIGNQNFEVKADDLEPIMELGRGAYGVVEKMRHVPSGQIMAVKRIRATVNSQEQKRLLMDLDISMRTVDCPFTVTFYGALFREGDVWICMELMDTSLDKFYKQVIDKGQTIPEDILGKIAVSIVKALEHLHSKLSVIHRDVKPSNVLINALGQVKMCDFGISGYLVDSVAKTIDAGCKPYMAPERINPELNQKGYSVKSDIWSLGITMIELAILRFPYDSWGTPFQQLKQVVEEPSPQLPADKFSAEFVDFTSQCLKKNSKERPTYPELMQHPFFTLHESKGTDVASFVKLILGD

| Structure (SMILES) | read-out | technique | concentration | remaining binding [%] |
| --- | --- | --- | --- | --- |
| O=C(Nc1c[nH]nc1C(=O)NC1CCNCC1)c1cc(F)cc(F)c1 | binding | competition with immobilised ligand | 1 µM | 100 |
| c1cnn2ncc(-c3ccnc(N4CCC45COC5)n3)c2c1 | binding | – | 1 µM | 100 |
| c1cncc(-c2cccc(Nc3nccc(NC4CCCCC4)n3)c2)c1 | binding | competition with immobilised ligand | 10 µM | 79 |
| Nc1cnc(N2CCc3cc(S(=O)(=O)Nc4c(F)cc(Cl)cc4F)cc(N4CCCC4=O)c32)nc1 | cell-free assay | competition with immobilised ligand | 1 µM | 71 |
| COc1cnc(Nc2cccc(S(N)(=O)=O)c2)nc1N1CCN(c2ccccc2)CC1 | binding | competition with immobilised ligand | 1 µM | 100 |
| COc1ncc2cc3ccccc3nc2c1C#N | cell-free assay | competition with immobilised ligand | 5 µM | 100 |
| CC(=O)C1=C(C)N(c2cccc(C(F)(F)F)c2)C(=O)N[C@@H]1c1ccc(C#N)nc1 | cell-free assay | competition with immobilised ligand | 1 µM | 94.6 |
| O=C(c1ccc(Nc2ncc(Cl)c(-c3ccc(Cl)s3)n2)cc1)N1CCC(N2CCCC2)CC1 | binding | competition with immobilised ligand | 1 µM | 29 |
| Cn1nc(C(F)(F)F)cc1-c1cnc(N2CCc3cc(S(=O)(=O)Nc4c(F)cc(Cl)cc4F)cc(N4CCCC4=O)c32)nc1 | cell-free assay | competition with immobilised ligand | 1 µM | 100 |
| CC1CCCN1c1nccc(-c2cnn3ncccc23)n1 (centres unmarked) | binding | – | 1 µM | 100 |
| C=CC(=O)N1CCC(C(=O)NCC(=O)N2CCN(c3nc(-c4cnc(N)nc4C(F)F)nc(N4CCOCC4)n3)CC2)CC1 | binding | competition with immobilised ligand | 1 µM | 100 |
| CN(C)c1nccc(-c2cnc3ncccn23)n1 | binding | – | 1 µM | 99 |
| O=C(c1ccc(Nc2nccc(-c3cc4ccccc4s3)n2)cc1)N1CCC(N2CCCC2)CC1 | binding | competition with immobilised ligand | 1 µM | 33 |
| CNC(=O)Nc1ccc2c(c1)CC[C@@]21OC(=O)N(CC(=O)N(Cc2ccc(F)cc2)[C@@H](C)C(F)(F)F)C1=O | cell-free assay | competition with immobilised ligand | 1 µM | 100 |
| C[C@@H](c1ccc(-n2cnc3c(N)ncnc32)cc1)N1CCc2nn(C)c(Cc3ccccc3)c2C1=O | binding | competition with immobilised ligand | 0.1 µM | 90 |
| Cc1cnn2ncc(-c3ccnc(N(C)C)n3)c2c1 | binding | – | 1 µM | 100 |
| C[C@H](NC(=O)c1cnc2n1[C@](C)(Cc1ccc(C#N)cc1)C(=O)N2c1cc(Cl)c(F)c(Cl)c1)C(=O)NC1(c2ccccn2)CC1 | cell-free assay | competition with immobilised ligand | 1 µM | 80 |
| CN(C)c1nccc(-c2cnn3ncccc23)n1 | binding | – | 1 µM | 58 |
| O=C(c1ccc(Nc2ncc(Cl)c(-c3cc4ccccc4s3)n2)cc1)N1CCC(N2CCCC2)CC1 | binding | competition with immobilised ligand | 1 µM | 37 |
| CN([C@@H]1CCc2c(CC(=O)O)c3ccccc3n2C1)S(=O)(=O)c1ccc(F)cc1 | cell-free assay | competition with immobilised ligand | 1 µM | 100 |
| N[C@H]1CCN(c2nccc(-c3cnn4ncccc34)n2)C1 | binding | – | 1 µM | 100 |
| C[C@H](c1ccnc(Nc2nc3ccc(-c4cc(N(C)C)ncn4)cc3[nH]2)c1)N1CCN(C(=O)CC(F)(F)F)CC1 | cell-free assay | competition with immobilised ligand | 0.1 µM | 96 |
| C[C@H]1CCN(c2nccc(-c3cnn4ncccc34)n2)C1 | binding | – | 1 µM | 100 |
